Screens deposited in PubChem BioAssay by Johns Hopkins Ion Channel Center.
Rows were chosen to be rich in hits. Some 3.7% of all compounds tested hit in one or more screens of this group.
hERG protect – compounds protecting human hERG from proarrhythmic drug block | Q12809 | CHO-hERG, FluxOR thallium flux, dofetilide IC70 present | activation (rescue from dofetilide block), less the hit threshold, % at 10 µM | 0.51% of 310,000 active;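 active = activation above the mean of controls blocked by dofetilide plus 5 SD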;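 also: thallium influx through hERG after potassium depolarization seen as dye fluorescence rise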
KCNQ1 block – inhibitors of human KCNQ1 potassium channel | CHO-K1 KCNQ1, FluxOR thallium flux fluorescence; stronger effect = higher value | P51787 | 1.3% of 310,000 active | B-score at 10 µM | AID 2642;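 active = compounds whose thallium flux B-score, printed positive for inhibition, exceeds three library SD while starting fluorescence stays within three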;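 also: channel opened by potassium depolarization with thallium stimulus after 20 min compound exposure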
KCNK3 inh – human KCNK3 channel inhibition, primary screen | AID 602410 | 0.84% of 340,000 active | CHO-KCNK3 thallium flux, FluxOR fluorescence; stronger effect = lower value | O14649 | B-score at 10 µM;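 active = B-score under library mean minus 4 SD, starting fluorescence ratio at most library mean plus 5 SD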;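 also: more negative B-score means stronger inhibition of thallium flux through KCNK3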
Target sequence (O14649 whole entry, looked up): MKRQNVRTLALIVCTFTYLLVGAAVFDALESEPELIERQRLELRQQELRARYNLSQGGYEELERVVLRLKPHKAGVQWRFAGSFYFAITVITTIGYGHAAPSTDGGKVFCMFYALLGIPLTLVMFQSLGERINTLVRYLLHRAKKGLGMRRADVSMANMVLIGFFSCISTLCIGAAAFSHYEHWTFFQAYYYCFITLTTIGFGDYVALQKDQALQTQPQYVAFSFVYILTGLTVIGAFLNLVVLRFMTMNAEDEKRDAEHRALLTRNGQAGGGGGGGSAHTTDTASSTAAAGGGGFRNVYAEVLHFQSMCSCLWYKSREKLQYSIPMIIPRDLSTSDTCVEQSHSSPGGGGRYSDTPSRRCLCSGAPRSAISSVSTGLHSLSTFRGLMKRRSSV
KCNK9 block – blocks the human KCNK9 two-pore domain potassium channel. HEK293 KCNK9, FluxOR thallium flux fluorescence; stronger effect = lower value. 1.2% of 310,000 active. B-score at 10 µM;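 active = ratio B-score over 3 SD below the library mean, with starting fluorescence within 5 SD of its mean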;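 also: negative B-score means less thallium flux so channel inhibition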
Kir21 block – inhibitors of mouse Kir2.1 inward-rectifier potassium channel; B-score at 10 µM; 0.85% of 310,000 active; AID 1672; HEK293-Kir2.1, FluxOR thallium flux fluorescence; stronger effect = lower value; P35561;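 active = fluorescence ratio B-score at or below minus 3 SD of library scores, with starting-brightness B-score within 2 SD, cut at about -4.2 in these data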;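 also: channel flux triggered by added potassium and thallium sulfate stimulus; B-score of peak minus minimum fluorescence over baseline after thallium stimulus; more negative B-score means stronger Kir2.1 block with less thallium influx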
KCNQ1 pot – potentiators or activators of human KCNQ1 potassium channel | P51787 | B-score at 10 µM | 0.35% of 310,000 active | AID 2648 | CHO-K1 KCNQ1, thallium flux FluxOR fluorescence; stronger effect = higher value;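 active = fluorescence ratio B-score, a plate-corrected score, at least three library SD, with initial intensity B-score within 5 SD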
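Test system: CHO-K1 cells stably expressing KCNQ1 / Medium: assay buffer / Also added: depolarizing K+/Tl+ stimulus, K2SO4 and Tl2SO4 each 12.5 mM in 5x stock / Incubation: 90 min dye loading and 20 min compound exposure, both at room temperature / Signal: thallium influx via FluxOR fluorescence, kinetic imaging / Evaluation: B score of baseline-normalized fluorescence ratio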
* marks the source's active call; other numbers are inactive results; i = inactive; . = not tested or not shown.

SMILES | hERG protect | KCNQ1 block | KCNK3 inh | KCNK9 block | Kir21 block | KCNQ1 pot
N=c1n(N)c2ccccc2n1CC(=O)c1ccc(Br)cc1 | -9 | i | i | i | -5.5* | i
CCN(CC(=O)NCCc1ccc(S(N)(=O)=O)cc1)Cc1nc2ccccc2c(=O)[nH]1 | 4.8* | i | i | i | -0.13 | i
Cc1ccc(NS(=O)(=O)c2cc(C(=O)NCCSC3CCCCC3)ccc2C)cc1 | -6 | i | i | i | 0.24 | i
O=C(NCc1ccccc1)c1cc[n+](Cc2ccccc2)cc1 | -4 | i | i | i | -0.71 | i
O=c1oc2cc(Cl)ccc2n1CSc1nc2ccccc2s1 | -8 | i | i | -6.6* | 1.8 | i
O=C(O)CN1C(=O)/C(=C\c2ccccc2OCc2ccc(Cl)cc2Cl)SC1=S | -6 | i | i | i | -0.14 | i
Cc1ccccc1C(=O)N1CCN(c2ccc(NC(=O)Cc3ccccc3)cc2)CC1 | -8 | i | i | i | -1.4 | i
O=C(COc1ccc(Br)cc1Br)NC(=S)N1CCCc2ccccc21 | 6.8* | i | i | i | 2.2 | i
O=[n+]1c2c(n([O-])c3cc(F)c(N4CCCC4)cc31)CCCC2 | -16 | 9* | i | i | -4.1 | i
CCn1c(/C=C/c2ccc(O)cc2)nc2ccccc2c1=O | -8 | i | i | i | -0.9 | i
O=[N+]([O-])c1cc(Br)c(O)c(C=Nc2ccc(N3CCOCC3)cc2)c1 | -14 | 11* | i | i | 1.8 | i
Clc1ccc(C2[C@H]3CN(Cc4ccc(-c5ccccc5)cc4)[C@H](c4ccccc4)C34CC2(c2ccccc2)C4)cn1 (some centres undefined) | -7 | i | . | i | 0.01 | i
CC(C)OC(=O)CSc1nnc(-c2ccccc2)n1N | -14 | i | i | i | -0.02 | i
Cc1ccc(C(C)C)c(OCC(O)CN(C)Cc2ccccc2)c1 (centres undefined) | -13 | i | i | i | -9.7* | i
COc1ccc(OC)c(S(=O)(=O)NCc2csc(-c3ccccc3)n2)c1 | -6 | i | i | i | -4.2* | i
CCO[C@@H]1OC(C(=O)O)=C[C@H](c2ccc(Br)cc2)[C@H]1CCCO | -2 | i | i | i | 0.17 | i
Cc1ccc2c(c1)N(CC(=O)NCCCN1CCN(C)CC1)C(=O)CO2 | -5 | i | i | i | 0.28 | i
COC(=O)Cc1cc(OC)c(OC)cc1S(=O)(=O)N(C)C | 1 | i | i | i | -1.3 | i
CCOC(=O)C1(CCCc2ccccc2)CCN(S(=O)(=O)N(C)C)CC1 | -4 | i | i | i | -0.83 | i
O=c1c2ccccc2nc2ccc(NCc3cccs3)nn12 | -12 | i | i | i | 0 | i
O=C(/C=C/c1ccc([N+](=O)[O-])cc1)N(c1ccccn1)C1CCCCC1 | -21 | i | i | i | -0.48 | i
C=C(C)Cn1c(C)cc(C)c(S(=O)(=O)c2ccc(C)cc2)c1=O | -6 | i | i | -7.2* | -2.8 | i
CCn1c(=S)[nH]c2sc3c(c2c1=O)CCCC3 | 16* | i | i | i | 0.01 | 35*
CON1C(=O)C(=O)N(OC)C(C)(C)C1(C)C | -1 | i | i | i | 0.95 | i
CCOC(=O)c1c(NC(=O)C(C)Sc2cccc[n+]2[O-])sc2c1CCN(Cc1ccccc1)C2 (centres undefined) | . | . | i | . | . | .
SMILES | hERG protect | KCNQ1 block | KCNK3 inh | KCNK9 block | Kir21 block | KCNQ1 pot
O=C(Nc1ccc(Br)cc1)c1cccc2c1C(=O)N(C1CCCCC1)C2 | -9 | i | i | i | 0.42 | i
CCC(C)c1ccc(NC(=O)c2[nH]c(C)c(C(C)=O)c2C)cc1 (centres undefined) | -5 | i | i | i | -0.43 | i
Cc1ccc(C2CC(=O)NC(SCc3ccccc3)=C2C#N)o1 (centres undefined) | -14 | i | i | i | -6.9* | i
Cc1onc(-c2ccccc2Cl)c1C(=O)Nc1nnc(-c2ccc(Br)cc2)s1 | -11 | 8* | i | i | -0.28 | i
CC1CCN(CCCOc2ccc(OCc3ccccc3)cc2)CC1 | -14 | i | i | i | -7.2* | i
O=C(NC(=S)NCc1ccccc1)c1ccc(Br)o1 | 39* | i | i | i | -1.4 | 59*
